Experimental findings from ChEMBL document CHEMBL1135184, “2,4-Disubstituted pyrroles: synthesis, traceless linking and pharmacological investigations leading to the dopamine D4 receptor partial agonist FAUC 356” (Bioorg Med Chem Lett, 2002) are described below.

The target of experiment [1] is T1, D(2) dopamine receptor (Homo sapiens, UniProt P14416). The experiment is described as follows: Ability to displace […] radioligand from cloned human Dopamine receptor D2 in CHO cells. In kind it is cell-based.
T1 sequence (P14416 whole entry): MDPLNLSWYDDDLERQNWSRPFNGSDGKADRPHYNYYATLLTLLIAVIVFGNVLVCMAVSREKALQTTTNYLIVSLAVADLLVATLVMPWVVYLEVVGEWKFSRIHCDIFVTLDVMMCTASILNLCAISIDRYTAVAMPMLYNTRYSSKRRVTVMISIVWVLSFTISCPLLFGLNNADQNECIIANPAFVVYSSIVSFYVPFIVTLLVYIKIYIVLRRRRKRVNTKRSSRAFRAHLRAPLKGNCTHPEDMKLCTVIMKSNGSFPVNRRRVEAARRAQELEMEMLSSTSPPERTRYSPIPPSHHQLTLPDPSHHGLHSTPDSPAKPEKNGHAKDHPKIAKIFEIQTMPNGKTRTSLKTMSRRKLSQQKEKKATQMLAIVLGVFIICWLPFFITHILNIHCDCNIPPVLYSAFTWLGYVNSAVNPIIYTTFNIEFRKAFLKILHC
For experiment [2], the target named is D(1A) dopamine receptor (Bos taurus, UniProt Q95136). The experiment is described as follows: Ability to displace [3H]SCH-23,390 radioligand from bovine Dopamine receptor D1.
Sequence of D(1A) dopamine receptor (Q95136 whole entry): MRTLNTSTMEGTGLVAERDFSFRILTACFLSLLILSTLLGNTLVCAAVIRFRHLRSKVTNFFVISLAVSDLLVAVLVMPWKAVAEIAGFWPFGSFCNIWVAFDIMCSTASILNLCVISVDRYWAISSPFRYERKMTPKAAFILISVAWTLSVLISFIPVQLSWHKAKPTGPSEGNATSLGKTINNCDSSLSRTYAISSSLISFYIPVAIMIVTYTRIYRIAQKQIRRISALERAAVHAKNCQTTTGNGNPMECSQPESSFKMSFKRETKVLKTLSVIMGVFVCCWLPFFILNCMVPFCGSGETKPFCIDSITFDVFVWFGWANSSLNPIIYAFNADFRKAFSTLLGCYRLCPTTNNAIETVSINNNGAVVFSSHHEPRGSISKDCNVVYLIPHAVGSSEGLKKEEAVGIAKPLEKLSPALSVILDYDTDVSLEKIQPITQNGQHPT
Experiment [3] addresses T2, D(4) dopamine receptor (Homo sapiens, UniProt P21917).
T2 sequence (P21917 whole entry): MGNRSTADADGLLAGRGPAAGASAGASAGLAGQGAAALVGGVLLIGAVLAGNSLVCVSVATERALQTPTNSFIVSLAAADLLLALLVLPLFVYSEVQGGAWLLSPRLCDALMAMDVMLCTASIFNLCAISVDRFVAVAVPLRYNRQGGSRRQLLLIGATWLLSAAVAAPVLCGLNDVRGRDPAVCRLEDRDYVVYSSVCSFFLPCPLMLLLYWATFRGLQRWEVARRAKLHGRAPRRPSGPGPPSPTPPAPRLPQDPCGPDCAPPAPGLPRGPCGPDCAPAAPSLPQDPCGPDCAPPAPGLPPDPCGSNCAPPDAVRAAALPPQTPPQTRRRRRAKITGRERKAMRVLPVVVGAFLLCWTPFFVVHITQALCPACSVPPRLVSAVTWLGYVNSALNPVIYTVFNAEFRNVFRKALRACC
The experiment is described as follows: Ability to displace [3H]spiperone radioligand from cloned human Dopamine receptor D4 in CHO cells. It is filed as cell-based.

The target in experiment [4] is D(3) dopamine receptor (Homo sapiens, UniProt P35462). The experiment is described as follows: Ability to displace [3H]spiperone radioligand from cloned human Dopamine receptor D3 in CHO cells. In kind it is cell-based. Put shortly: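 Human D3 receptor stably expressed in CHO cells, membranes labelled with [3H]spiperone in a competition format.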
Sequence of D(3) dopamine receptor (P35462 whole entry): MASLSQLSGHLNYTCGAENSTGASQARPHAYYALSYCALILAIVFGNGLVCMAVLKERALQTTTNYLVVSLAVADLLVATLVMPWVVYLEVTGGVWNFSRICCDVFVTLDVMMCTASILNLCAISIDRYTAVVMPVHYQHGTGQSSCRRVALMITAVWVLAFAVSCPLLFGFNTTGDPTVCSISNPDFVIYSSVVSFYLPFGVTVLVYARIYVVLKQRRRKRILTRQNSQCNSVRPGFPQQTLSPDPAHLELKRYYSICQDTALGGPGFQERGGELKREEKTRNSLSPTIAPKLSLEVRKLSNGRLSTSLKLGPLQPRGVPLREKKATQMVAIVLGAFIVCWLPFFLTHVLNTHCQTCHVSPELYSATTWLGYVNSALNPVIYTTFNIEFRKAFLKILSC
Experiment [5] deals with T3, D(4) dopamine receptor (Homo sapiens) (UniProt P21917).
T3 sequence (whole entry): T2 sequence (P21917 whole entry)

Experiment [6] deals with T1, D(2) dopamine receptor. Briefly: Ability to displace [3H]spiperone radioligand from cloned human Dopamine receptor D2 in CHO cells. In kind it is cell-based.
For experiment [7], the target named is 5-hydroxytryptamine receptor 2A (Sus scrofa, UniProt P50129). The experiment is described as follows: Ability to displace [3H]-Ketanserin radioligand from porcine 5-hydroxytryptamine 2A receptor.
Sequence of 5-hydroxytryptamine receptor 2A (P50129 whole entry): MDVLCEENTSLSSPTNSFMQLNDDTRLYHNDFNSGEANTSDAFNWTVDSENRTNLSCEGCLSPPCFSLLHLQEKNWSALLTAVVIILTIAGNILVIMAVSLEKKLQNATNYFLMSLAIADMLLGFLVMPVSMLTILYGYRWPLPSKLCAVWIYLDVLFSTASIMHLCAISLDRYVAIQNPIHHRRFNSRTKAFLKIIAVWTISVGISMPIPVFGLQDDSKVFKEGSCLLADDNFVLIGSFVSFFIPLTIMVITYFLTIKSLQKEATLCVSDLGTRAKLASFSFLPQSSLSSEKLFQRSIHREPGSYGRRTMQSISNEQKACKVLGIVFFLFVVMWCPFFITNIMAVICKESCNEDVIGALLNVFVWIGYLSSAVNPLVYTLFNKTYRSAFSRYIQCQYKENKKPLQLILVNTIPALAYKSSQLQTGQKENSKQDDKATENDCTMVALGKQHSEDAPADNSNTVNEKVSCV
The target in experiment [8] is T2, D(4) dopamine receptor. The experiment is described as follows: Effective concentration of compound required against human Dopamine D4.2 receptor. In kind it is functional.

pEC50, pKi: −log10 of the molar value.

`N#Cc1cc(CN2CCN(c3ccccc3)CC2)c[nH]1`: the pKi in experiment [1] is 5.62; in experiment [2], 5.92; in experiment [3], 7.74; in experiment [4], 6.14; in experiment [6] it was 5.47; in experiment [7], 6.35. This compound also had a negative-log EC50 (pEC50) in experiment [5] of 8.11.

With `N#Cc1c[nH]c(CN2CCN(c3ccccc3)CC2)c1`, the pKi is 5.43 in experiment [1]; 5.34 in experiment [2]; 7.68 in experiment [3]; 5.74 in experiment [4]; 5.10 in experiment [6]; 6.21 in experiment [7]. This compound also had a pEC50 in experiment [8] of 8.25.

For `c1ccc(N2CCN(Cc3ccc[nH]3)CC2)cc1`, the negative logarithm of the Ki (pKi) in experiment [1] was 5.51; in experiment [2], 5.27; in experiment [3], 7.00; in experiment [4] it was 6.24; in experiment [6], 5.52.

With `C#Cc1c[nH]c(CN2CCN(c3ccccc3)CC2)c1`, the negative-log Ki (pKi) in experiment [1] was 6.11; in experiment [2], 5.70; in experiment [3], 8.23; in experiment [4] it was 6.07; in experiment [6] it was 6.24; in experiment [7], 6.42. Besides, the negative logarithm of the EC50 (pEC50) in experiment [8] was 8.72.

As to `c1ccc(-c2c[nH]c(CN3CCN(c4ccccc4)CC3)c2)cc1`, the negative logarithm of the Ki (pKi) is 6.64 in experiment [1]; 5.68 in experiment [2]; 7.92 in experiment [3]; 6.27 in experiment [4]; 6.77 in experiment [6]; 5.89 in experiment [7]. Besides, the pEC50 in experiment [8] is 8.17.

As for `C(#Cc1c[nH]c(CN2CCN(c3ccccc3)CC2)c1)c1ccccc1`, the pKi in experiment [1] is 6.12; in experiment [2], 5.57; in experiment [3], 7.08; in experiment [4], 6.17; in experiment [6], 6.26.

For orientation: pKi means −log10 of the Ki, conventionally taken in molar units. Lower therefore signals a high Ki. In general, pEC50 refers to the negative decadic logarithm of the EC50, by convention in mol/L.
